Compound activity (PubChem BioAssay)
Sampled rows, rich in hits. Any-hit rate of the full collection: about 2.4%.
Env fusion inh: inhibitors of HIV-1 Env-driven cell-cell fusion, primary screen, HeLa-JRFL effector, CEM21 target cells, luciferase; inhibition, % at 12.3 µM; hit rate 1.1% among 360,000; AID 651610, 2012;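 active means mean replicate inhibition score of at least 50 and every replicate individually at or above 50; inconclusive means only one of the two criteria met; inactive means mean below 50 and not all replicates reaching 50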;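 further: 0% = plate neutral controls and 100% = maraviroc near 300 nM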
miR122 inh: miR-122 Renilla sensor signal increase in Huh7, primary screen, miR-122 inhibitor project, cell-based, single point, plate reader | Huh7 miR-122 Renilla luciferase sensor, 48 h; neutral wells = 0, positive control = 100 | activation (reporter increase), % at 12.5 µM | hit rate 0.3% among 340,000 | AID 602342, 2012;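 active means mean replicate activation score at least 90 and every replicate individually at or above 90; inconclusive means only one of the two criteria met; inactive means neither criterion met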;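 further: higher luciferase means less miR-122 activity so hits act as miR-122 inhibitors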
GSIS activator: GLuc luminescence reporter in INS-1E cells, primary screen for activators of glucose-dependent secretion of insulin; INS-1E GLuc reporter insulin secretion, 2-3 h; activation, % at 16.6 µM; hit rate 0.61% among 370,000;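 active means lowest replicate activation of at least 40%, so every replicate reaches that level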;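 further: 0% = median of neutral control wells and 100% = median of IBMX positive control wells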
dFosB act: activators of delta FosB homodimer, primary screen, biochemical, fluorescence polarization, TAMRA-CDK5 oligo, single point; activation, % at 25 µM; hit rate 0.99% among 340,000; AID 493131, 2011; purified delta FosB; percent of positive-control signal above neutral wells;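 active means mean activation above about 17%, with every replicate also reaching it, limit read from the data, passing the limit was not always enough; inconclusive means only one of the two conditions met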
Target sequence (P13346 whole entry, looked up): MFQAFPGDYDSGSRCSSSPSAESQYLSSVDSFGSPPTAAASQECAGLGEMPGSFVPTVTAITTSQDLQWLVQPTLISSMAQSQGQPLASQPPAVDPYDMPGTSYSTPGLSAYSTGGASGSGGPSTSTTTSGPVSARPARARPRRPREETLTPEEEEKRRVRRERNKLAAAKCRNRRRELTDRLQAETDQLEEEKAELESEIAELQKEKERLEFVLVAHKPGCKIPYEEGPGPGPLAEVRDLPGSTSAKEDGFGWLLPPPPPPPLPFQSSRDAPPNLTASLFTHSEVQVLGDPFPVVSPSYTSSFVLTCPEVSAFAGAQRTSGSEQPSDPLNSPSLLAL
Rtt109 HAT inh: inhibitors of C. albicans Rtt109/Vps75 HAT, primary screen, biochemical, ThioGlo CoA-SH fluorescence, plate reader | Histone acetyltransferase RTT109 (Candida albicans (strain SC5314 / ATCC MYA-2876)), … | purified Rtt109/Vps75, 4 h | hit rate 0.16% among 330,000 | inhibition, % at 34.9 µM;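 active means inhibition of at least 50% in every replicate; inconclusive means best replicate reaches 50% inhibition but some replicates fall short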
Target sequence (Q5AAJ8 whole entry, looked up): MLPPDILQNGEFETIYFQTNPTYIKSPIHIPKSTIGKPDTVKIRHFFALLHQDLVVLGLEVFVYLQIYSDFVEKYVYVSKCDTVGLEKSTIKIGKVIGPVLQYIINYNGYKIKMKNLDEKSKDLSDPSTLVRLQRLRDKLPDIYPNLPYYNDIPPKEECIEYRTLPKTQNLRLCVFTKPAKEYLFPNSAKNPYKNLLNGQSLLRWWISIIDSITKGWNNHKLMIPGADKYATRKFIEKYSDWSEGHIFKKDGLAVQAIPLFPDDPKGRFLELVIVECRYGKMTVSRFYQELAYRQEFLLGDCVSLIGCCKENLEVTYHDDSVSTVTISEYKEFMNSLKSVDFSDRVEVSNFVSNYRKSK
Cneo AK release: Cryptococcus neoformans cell lysis inducers, primary screen, AK release luminescence, single concentration | hit rate 0.2% among 360,000 | C. neoformans lysis, adenylate kinase release luminescence, 4 h; normalised: neutral wells 0, clomiphene wells 100 | lysis activity, % at 15 µM | AID 651654, 2012;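 active means mean lysis activity across replicates of at least 80%, whatever share of replicates individually reach that level; inactive means mean lysis activity below 80%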
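Assay system: Cryptococcus neoformans yeast cells / Dosing: single-point compound dose / Timing: 4 h at 37 °C static, read 1 h later / Measured by: luminescence of released adenylate kinase using an AK detection reagent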
* marks the source's active call; other numbers are inactive results; ? = inconclusive; · = no result shown; [ ] = dose if it differs, or a comment.

SMILES	Env fusion inh	miR122 inh	GSIS activator	dFosB act	Rtt109 HAT inh	Cneo AK release
Cc1ccc(C)c(S(=O)(=O)Nc2ccc(C(=O)NCCCN(C)C)cc2)c1	2.5	-27.8	9.1	·	·	0.4
COc1ccc(CCC(C)NCc2ccc(Cl)c(Cl)c2)cc1 (configuration not stated)	81.1*	-2.7	0.3	-5.0	4.2	8.0
CCCCNC(=O)C1C(c2ccc(C(F)(F)F)cc2)=Nc2ccccc2N1C(=O)c1cccc(C(F)(F)F)c1 (configuration not stated)	25.9	·	-5.8	·	·	·
CCOC(=O)c1cnc2ccc(OCC)cc2c1NCc1ccccc1OC	94.5*	·	-16.0	-8.8	3.5	4.2
CCN=C1S/C(=C/c2ccc(-c3ccc(Cl)cc3C(=O)O)o2)C(=O)N1CC	11.8	·	87.6*	-5.3	·	·
O=C(c1ccccn1)N1CC(=O)N2[C@H](CO)[C@@H](c3ccc(C#Cc4ccccc4)cc3)[C@@H]2C1	·	·	1.6	·	·	·
CO[C@@H]1CN(C)C(=O)c2ccc(NC(=O)c3cnccn3)cc2OC[C@@H](C)NC[C@H]1C	0.2[16.7 µM]	·	5.0	·	·	-3.1
COc1ccc(CCNC(=O)CN2C(=O)NC3(CCCCC3C)C2=O)cc1 (configuration not stated)	-14.3	-6.9	-2.6	-1.0	51.1*	-2.3
CCC(=O)Nc1ccc2c(c1)C(=O)N(C)C[C@H](OC)[C@@H](C)CN(C(=O)c1ccc(F)cc1)[C@@H](C)CO2	-5.0[16.7 µM]	-2.5[16.7 µM]	2.6	·	·	-1.4
O=C(c1ccc(Cl)c(S(=O)(=O)N2CCCCCC2)c1)N1CCCCC1	-3.2	·	-10.2	-1.9	-21.2	-0.8
COc1ccc(OC)c(S(=O)(=O)Nc2ccc(C(N)=O)cc2)c1	·	40.4	4.9	-5.8	10.2	-1.5
Cc1cc(C)c(S(=O)(=O)NCc2ccccn2)cc1C	-173.5	100.6*	-0.8	-7.2	45.8	3.0
COC(=O)C[C@H]1CC[C@H]2[C@H](COc3ccc(NC(=O)c4ccc(F)cc4)cc3C(=O)N2C)O1	-0.6[16.7 µM]	5.1[16.7 µM]	6.1	·	·	-2.5
C[C@H](CO)N1C[C@H](C)[C@@H](CN(C)S(=O)(=O)c2ccc(Cl)cc2)Oc2ccc(NC(=O)Nc3cccc4ccccc34)cc2CC1=O	-23.9[16.7 µM]	7.6[16.7 µM]	4.6	·	·	-7.8
COP(=O)(OC)c1nc(-c2cccc3ccccc23)oc1NCCc1ccccc1	-11.0	·	-11.2	2.2	-30.2	·
N#C[C@H]1[C@@H](c2ccc(C#CCC3CCCC3)cc2)[C@@H](CO)N1C(=O)c1ccccn1	-3.5[16.7 µM]	·	-5.9	·	·	111.4*
Cc1nc(C(=O)NC2CCCCC2)sc1C1(C)CC(c2cccc([N+](=O)[O-])c2)=NO1 (configuration not stated)	11.1	-1.1	10.2	-7.7	-3.5	-5.6
Cc1nn(S(=O)(=O)c2cccs2)c(C)c1Sc1ccc([N+](=O)[O-])cc1	97.4*	0.4	3.8	-0.4	5.1	-0.1
CCNc1nc(NCC)n2c(SCC(=O)NC34CC5CC(CC(C5)C3)C4)nnc2n1	·	3.0	-7.8	0.2	5.2	-1.2
COc1ccc(OC)c(Nc2c3ccccc3nc3ccccc23)c1	13.4	17.8	12.2	36.6*	-4.8	-3.3
Cc1noc(C)c1NC(=O)Nc1ccc2c(c1)C(=O)N([C@H](C)CO)C[C@@H](C)[C@H](CN(C)S(C)(=O)=O)OCCCC[C@@H](C)O2	2.1[16.7 µM]	15.0[16.7 µM]	6.0	·	·	103.1*
C[C@H](CO)N1C[C@H](C)[C@H](CN(C)Cc2ccncc2)Oc2ncc(C#CC3CCCCC3)cc2C1=O	9.6[16.7 µM]	-4.1[16.7 µM]	-8.0	·	·	-2.9
C[C@@H]1CN([C@@H](C)CO)C(=O)c2cccc(NS(=O)(=O)c3ccccc3)c2O[C@H]1CN(C)Cc1ccc(Cl)c(Cl)c1	-8.0[16.7 µM]	-3.1[16.7 µM]	-39.2	·	·	-6.9
C(C#CCCCCCCCCC[n+]1ccccc1)#CCCCCCCCCC[n+]1ccccc1	·	-15.4	·	48.6*	?	11.4
N#CC1=C(N)OC2=C(C(=O)CC(c3ccccc3)C2)C1c1cccnc1 (configuration not stated)	·	·	47.4*	-1.5	6.1	·
SMILES	Env fusion inh	miR122 inh	GSIS activator	dFosB act	Rtt109 HAT inh	Cneo AK release
CC(CCCN1CCCC1)Nc1ccnc2cc(Cl)ccc12 (configuration not stated)	12.2	-10.0	·	41.5*	-8.7	1.2
O=C(Nc1nnc(CCS(=O)(=O)c2ccc3ccccc3c2)s1)c1cccs1	41.5	-5.3	106.4*	-17.6	-2.2	0.7
C[C@H]1CN([C@@H](C)CO)C(=O)c2ccccc2-c2ccccc2CO[C@H]1CN(C)S(=O)(=O)c1ccc(Cl)cc1	55.4*[16.7 µM]	·	14.3	·	·	-2.1
Cc1ccc(-c2nc(CSCC(=O)N3CCCC3)c(C)o2)cc1	-42.1	-15.0	·	-3.8	10.1	3.7
C[C@H](CO)N1C[C@H](C)[C@H](CN(C)Cc2ccccc2)Oc2cc(C#Cc3ccccn3)ccc2S1(=O)=O	3.3[16.7 µM]	-6.8[16.7 µM]	-0.3	·	·	99.0*
COc1ccc(-c2cc(C(=O)Nc3cc(C)n(Cc4ccc(Cl)cc4)n3)no2)cc1OC	·	·	7.2	32.5*	5.1	2.2
C[n+]1cc2c3c(ccc2c2ccc4cc5c(cc4c21)OCO5)OCO3	110.3*	·	·	·	·	·
Cc1noc(C)c1NC(=O)N(C)C[C@H]1OCCCC[C@H](C)Oc2ccc(NC(=O)NC(C)C)cc2C(=O)N([C@@H](C)CO)C[C@@H]1C	-154.2[16.7 µM]	78.3[16.7 µM]	7.3	·	·	89.8*
O=S(=O)(NN1CCOCC1)c1ccc(Br)s1	21.5	·	3.8	-0.2	-10.3	0.6
CCOC(=O)C1C(C(C)=O)=C(c2ccccc2)c2ccccc2N1S(=O)(=O)C(F)(F)F (configuration not stated)	-4.3	-1.6	-0.8	-14.4	0.7	-1.3
O=C(C[C@@H]1CC[C@H](NC(=O)Nc2cc(F)ccc2F)[C@@H](CO)O1)NCCCN1CCOCC1	-1.2[16.7 µM]	·	14.5	·	·	-0.5
C[C@H](CO)N1C[C@H](C)[C@H](CN(C)Cc2ccncc2)Oc2cc(C#CC3CC3)ccc2S1(=O)=O	-9.4[16.7 µM]	-2.3[16.7 µM]	-11.0	·	·	-1.3
C[C@@H]1CN([C@H](C)CO)C(=O)c2ccccc2-c2ccccc2CO[C@@H]1CN(C)Cc1ccc(Cl)c(Cl)c1	·	·	13.8	·	·	·
O=S(=O)(NC1CCCCCC1)c1cccc(Cl)c1	1.9	·	-21.8	3.9	-7.1	-7.9
O=S(=O)(/N=C(/Nc1ccc(Cl)c(S(=O)(=O)N2CCOCC2)c1)c1ccc(F)cc1)c1ccccc1	8.0	120.8*	-4.2	1.9	8.4	-5.2
COc1ccc(NC(=O)N(C)C[C@@H]2OCCCC[C@@H](C)Oc3ccc(NC(=O)Nc4ccc(F)cc4)cc3C(=O)N([C@@H](C)CO)C[C@@H]2C)cc1	-24.8[16.7 µM]	3.0[16.7 µM]	-1.3	·	·	0.3
O=C(c1ccccc1O)N1N=C(C(F)(F)F)CC1(O)c1ccc([N+](=O)[O-])cc1 (configuration not stated)	58.7*	-3.5	-21.4	-11.3	-1.9	1.1
CCSc1nsc(NC(=O)Nc2ccccc2Cl)n1	-38.0	·	-23.5	-2.1	-12.4	-14.9
